One may read the Cmax as the peak of the concentration-time curve. The AUC(0-inf) is the area under the concentration-time curve extrapolated to infinity. In general, AUC(0-t) refers to the area under the concentration-time curve up to a stated or last time point. For orientation: half-life means the time needed for the level to fall by half in the phase considered. As usually defined, the Tmax is the time from dosing to the highest level.

The subject of one data set is Rattus norvegicus. The data set can be described thus: Total drug excretion in F344 rat at 1 mg/kg, po administered as single dose after 0 to 48 hrs by scintillation counting method. Format: ADME, organism-based. To be noted: in vivo. Set-up: dose 1 mg/kg, route oral. The method in brief:
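Fasted F344 rats (n = 4) received [14C]-labelled drug at 1 mg/kg (41.9 µCi/kg), iv via tail vein or oral. They were housed in metabolic cages. Urine and feces were collected to 168 h, and expired CO2 was trapped in 2-aminoethanol/2-methoxyethanol to 48 h. Radioactivity was counted by liquid scintillation, feces after homogenization. Results are % of dose.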

A short description of data set [1]: Drug metabolism in rat liver S9 fractions at 0.42 uCi/ml assessed as metabolite formation in presence of NADPH after 1 hr at 37 degC by LC-MS/MS method. To be noted: s9, 1 h. It counts as ADME, subcellular, Liver S9 fraction.
Data set [2] can be described thus: Drug metabolism in monkey kidney S9 fractions at 0.42 uCi/ml assessed as metabolite formation in presence of NADPH after 1 hr at 37 degC by LC-MS/MS method. Conditions: rhesus monkey, s9, 1 h. It counts as ADME, tissue-based, Macaca mulatta.
The nature of data set [3]: Drug metabolism in human intestinal S9 fractions at 0.42 uCi/ml assessed as metabolite formation in presence of NADPH after 1 hr at 37 degC by LC-MS/MS method. It counts as ADME, Intestine. To be noted: s9, 1 h.
A short description of data set [4]: Drug excretion in cynomolgus monkey feces at 3 mg/kg, iv administered as single dose after 0 to 48 hrs by scintillation counting method. It counts as ADME, organism-based, Macaca fascicularis. Set-up: dose 3 mg/kg, route intravenous. Conditions: in vivo. The method in brief:
(§1)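 Fasted cynomolgus monkeys (n = 4) received [14C]-labelled drug at 3 mg/kg, iv via saphenous vein (191 µCi/kg) or orally by stomach catheter (156.5 µCi/kg). Urine, feces and water cage-wash were collected to 336 h. Samples were counted by liquid scintillation; feces were homogenized in 4-fold water. Results are % of dose, mean ± S.D.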

Another data set concerns Cynomolgus monkey. Kind of data set: Total drug excretion in cynomolgus monkey at 3 mg/kg, iv administered as single dose after 0 to 336 hrs by scintillation counting method. Format: ADME, organism-based, Macaca fascicularis. Set-up: dose 3 mg/kg, route intravenous. To be noted: in vivo. In a few lines:
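Fasted male cynomolgus monkeys (n = 4) were dosed with 14C-labelled drug at 3 mg/kg, iv via saphenous vein (191 µCi/kg) or orally by stomach catheter (156.5 µCi/kg). Urine, feces and cage-wash water were collected to 336 h. Radioactivity was measured by liquid scintillation counting, with feces homogenized in water, and expressed as % of dose.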

Data set [5] is described as follows: Drug excretion in cynomolgus monkey feces at 3 mg/kg, po administered as single dose after 0 to 48 hrs by scintillation counting method. Format: ADME, organism-based, Macaca fascicularis. Set-up: dose 3 mg/kg, route oral. Conditions: in vivo. In a few lines:
as §1

Data set [6] is described as follows: Drug excretion in cynomolgus monkey urine at 3 mg/kg, po administered as single dose after 0 to 336 hrs by scintillation counting method. To be noted: in vivo. More on the design: dose 3 mg/kg, route oral. It counts as ADME, organism-based, Macaca fascicularis.
Data set [7] in a line: Drug metabolism in po dosed monkey urine assessed as 1,4-dideoxy-1,4-imino-D-arabinitol formation by LC-MS/MS method. To be noted: cynomolgus monkey, in vivo.
A short description of data set [8]: Cmax in cynomolgus monkey at 10 mg/kg, po administered as single dose by LC-MS/MS method. It counts as ADME, organism-based, Macaca fascicularis. More on the design: dose 10 mg/kg, route oral. To be noted: in vivo. In a few lines: (§2)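 Fasted male F344 rats (146–185 g) and cynomolgus monkeys (3.48–4.29 kg), n = 4 each, received a single oral dose; monkeys had 2-week washouts. Plasma sampled up to 48 h, stored at […], assayed by LC-MS/MS with a deuterated internal standard. Cmax taken from observed data by noncompartmental analysis; mean ± S.D. (n = 3 or 4).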

The nature of data set [9]: AUC (0 to infinity) in cynomolgus monkey at 10 mg/kg, po administered as single dose by LC-MS/MS method. Format: ADME, organism-based, Macaca fascicularis. More on the design: time infinity, dose 10 mg/kg, route oral. To be noted: plasma. In a few lines:
(§3)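 Fasted male F344 rats (146–185 g) or male cynomolgus monkeys (3.48–4.29 kg), n = 4 per dose, given single iv or oral dose of 0.3, 1.0, 3.0 or 10.0 mg/kg; monkeys dosed with 2-week washouts. Blood sampled to 48 h; plasma stored frozen. LC-MS/MS with deuterated internal standard. Noncompartmental analysis: AUClast by trapezoidal rule; AUC0–inf = AUClast + Ctz/terminal rate constant; mean ± S.D.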

The nature of data set [10]: AUC (0 to infinity) in F344 rat at 0.3 mg/kg, po administered as single dose by LC-MS/MS method. It counts as ADME, organism-based. Set-up: time infinity, dose 0.3 mg/kg, route oral. To be noted: plasma. In a few lines: as §3
The nature of data set [11]: AUClast in F344 rat at 1 mg/kg, iv administered as single dose by LC-MS/MS method. Format: ADME, organism-based. Set-up: time 0 - last, dose 1 mg/kg, route intravenous. To be noted: plasma. In a few lines:
as §3

The nature of data set [12]: AUClast in F344 rat at 10 mg/kg, iv administered as single dose by LC-MS/MS method. It counts as ADME, organism-based. More on the design: time 0 - last, dose 10 mg/kg, route intravenous. To be noted: plasma. The method in brief: as §3
Data set [13] is described as follows: Half life in F344 rat at 10 mg/kg, iv administered as single dose by LC-MS/MS method. It counts as ADME, organism-based. Set-up: dose 10 mg/kg, route intravenous. To be noted: in vivo. In a few lines: (§4)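 Fasted male F344 rats (146–185 g, n = 4 per dose) received single i.v. CS-1036. Plasma was sampled up to 48 h and analysed by LC-MS/MS. t1/2 came from noncompartmental regression of three or more log-transformed terminal-phase points. Mean ± S.D.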

The nature of data set [14]: Half life in cynomolgus monkey at 3 mg/kg, iv administered as single dose by LC-MS/MS method. It counts as ADME, organism-based, Macaca fascicularis. Set-up: dose 3 mg/kg, route intravenous. Conditions: in vivo. In a few lines:
(§5)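 Male F344 rats (146–185 g) and male cynomolgus monkeys (3.48–4.29 kg), n = 4 each, fasted overnight, received single iv or oral doses of 0.3, 1.0, 3.0 or 10.0 mg/kg. Monkeys had 2-week washouts between doses. Plasma was sampled to 48 h and assayed by LC-MS/MS with deuterated internal standard. Noncompartmental analysis: tmax observed; t1/2 by regression on ≥3 terminal log points; Vss = dose·AUMC/(AUC0–inf)²; Foral = oral/iv AUC0–inf at the same dose.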

Data set [15] is described as follows: Cmax in F344 rat at 0.3 mg/kg, po administered as single dose by LC-MS/MS method. Format: ADME, organism-based. To be noted: in vivo. More on the design: dose 0.3 mg/kg, route oral. The method in brief:
as §2

The nature of data set [16]: Volume of distribution at steady state in F344 rat at 0.3 mg/kg, iv administered as single dose by LC-MS/MS method. It counts as ADME, organism-based. To be noted: in vivo, read-out: Vdss. More on the design: dose 0.3 mg/kg, route intravenous. In a few lines: as §5
Data set [17] is described as follows: Volume of distribution at steady state in cynomolgus monkey at 10 mg/kg, iv administered as single dose by LC-MS/MS method. Format: ADME, organism-based, Macaca fascicularis. Set-up: dose 10 mg/kg, route intravenous. Conditions: in vivo, read-out: Vdss. In a few lines:
as §5

Data set [18] is described as follows: Half life in F344 rat at 1 mg/kg, iv administered as single dose by LC-MS/MS method. Format: ADME, organism-based. More on the design: dose 1 mg/kg, route intravenous. Conditions: in vivo. In a few lines:
as §4

Data set [19] can be described thus: Tmax in F344 rat at 10 mg/kg, po administered as single dose by LC-MS/MS method. Format: ADME, organism-based. More on the design: dose 10 mg/kg, route oral. Conditions: in vivo. In a few lines:
as §5

Data set [20] in a line: Tmax in F344 rat at 3 mg/kg, po administered as single dose by LC-MS/MS method. It counts as ADME, organism-based. To be noted: in vivo. Set-up: dose 3 mg/kg, route oral. The method in brief:
as §5

A short description of data set [21]: Tmax in F344 rat at 0.3 mg/kg, po administered as single dose by LC-MS/MS method. It counts as ADME, organism-based. Set-up: dose 0.3 mg/kg, route oral. To be noted: in vivo. The method in brief:
as §5

Data set [22] is described as follows: AUC (0 to infinity) in F344 rat at 1 mg/kg, po administered as single dose by LC-MS/MS method. More on the design: dose 1 mg/kg, route oral, time infinity. To be noted: plasma. Format: ADME, organism-based. The method in brief: as §3
Data set [23] is described as follows: Half life in F344 rat at 10 mg/kg, po administered as single dose by LC-MS/MS method. It counts as ADME, organism-based. Set-up: dose 10 mg/kg, route oral. Conditions: in vivo.
Data set [24] can be described thus: Half life in F344 rat at 1 mg/kg, po administered as single dose by LC-MS/MS method. It counts as ADME, organism-based. Set-up: dose 1 mg/kg, route oral. Conditions: in vivo.

On to `C[C@H]1O[C@@H](O[C@H]2[C@H](O)[C@@H](O)[C@@H](O[14C@H]3[14C@H](O)[14CH2]N[14C@@H]3[14CH2]O)O[C@@H]2CO)[C@H](O)[C@@H](O)[C@@H]1O`, for which the Drug excretion is 93.26% in the data set on Rattus norvegicus; 0.46% in data set [4]; 96.29% in the data set on Cynomolgus monkey; 78.5% in [5]; 5.67% in data set [6]. The Drug metabolism result in data set [1] is “metabolite_not_detected”; in data set [2] it was “metabolite_not_detected”; in data set [3], “metabolite_not_detected”; in data set [7], “metabolite_detected”.
On to `C[C@H]1O[C@@H](O[C@H]2[C@H](O)[C@@H](O)[C@@H](O[C@H]3[C@H](O)CN[C@@H]3CO)O[C@@H]2CO)[C@H](O)[C@@H](O)[C@@H]1O`, for which the Cmax stood at 152 ng/mL in data set [8] and 16.2 ng/mL in data set [15]. In addition, the total exposure AUC(0-inf) amounted to 894 ng·h/mL in data set [9], 45.6 ng·h/mL in data set [10] and 115 ng·h/mL in data set [22]. For the same compound, the AUC(0-t) in [11] is 4920 ng·h/mL; in [12], 53000 ng·h/mL. Also, the half-life in data set [13] was 21.5 h; in data set [14], 25.1 h; in [18], 18.4 h; in [23], 18.3 h; in data set [24], 1.81 h. Moreover, the Vd in data set [16] was 0.218 L/kg; in data set [17], 0.217 L/kg. Moreover, the results for the time of peak concentration (Tmax) in data set [19], in [20] and in [21] were 0.438 h, 0.375 h and 0.5 h, respectively.

Source of the values: ChEMBL document CHEMBL3526127, “Absorption, elimination, and metabolism of CS-1036, a novel α-amylase inhibitor in rats and monkeys, and the relationship between gastrointestinal distribution and suppression of glucose absorption” (Drug Metab Dispos, 2013).
